Data published in ChEMBL document CHEMBL1148747, “Structure-activity relationship studies of spinorphin as a potent and selective human P2X(3) receptor antagonist” (J Med Chem, 2007).
Calls of active or inactive are those of the source. The calls are words filed in the database; no cut-off is given here. Residues, ends and D or L forms follow the SMILES beside them.

How the values were obtained:
[1] = molecular target: T1, P2X purinoceptor 7 (Homo sapiens) (UniProt Q99572); assay: Antagonist activity at human recombinant P2X7 receptor expressed in HEK293 cells assessed as BzATP-induced ethidium accumulation at 10 uM; assay type: functional, cell-based
T1 sequence (whole entry): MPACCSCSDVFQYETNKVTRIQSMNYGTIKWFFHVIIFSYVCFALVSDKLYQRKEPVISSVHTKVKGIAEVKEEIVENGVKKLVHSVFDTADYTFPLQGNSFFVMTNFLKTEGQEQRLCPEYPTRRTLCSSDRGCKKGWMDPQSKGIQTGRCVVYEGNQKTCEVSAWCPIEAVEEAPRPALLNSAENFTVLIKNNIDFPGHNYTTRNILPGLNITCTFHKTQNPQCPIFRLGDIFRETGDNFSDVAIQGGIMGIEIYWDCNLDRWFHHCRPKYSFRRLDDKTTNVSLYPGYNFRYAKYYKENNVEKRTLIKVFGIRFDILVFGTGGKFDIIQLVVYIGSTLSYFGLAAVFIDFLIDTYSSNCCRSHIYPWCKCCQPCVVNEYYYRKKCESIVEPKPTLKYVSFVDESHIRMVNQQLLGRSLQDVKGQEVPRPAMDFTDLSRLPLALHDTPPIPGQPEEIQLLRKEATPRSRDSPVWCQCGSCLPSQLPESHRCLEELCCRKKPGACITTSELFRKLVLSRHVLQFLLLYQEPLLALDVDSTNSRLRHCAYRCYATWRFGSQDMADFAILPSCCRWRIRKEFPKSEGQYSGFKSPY
Outline: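 HEK293 cells expressing human P2X7, grown in DMEM with 10% FBS. Cells resuspended in HEPES/KCl/glucose/EDTA buffer (pH 7.4) with 100 µM ethidium bromide, 2 × 10^5 cells/well. 6 µM BzATP given together with 10 µM compound, no preincubation. After 120 min at 37 °C, ethidium fluorescence read (ex 530/em 590 nm). Mean ± SEM, n = 3.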

[2] = molecular target: T2, P2X purinoceptor 1 (Mus musculus) (UniProt P51576); assay: Antagonist activity at mouse recombinant P2X1 receptor expressed in Xenopus oocytes assessed as inhibition of ATP-induced ion current at 10 uM by two electrode voltage clamping technique; assay type: functional, cell-based; conditions: Oocyte
T2 sequence (whole entry): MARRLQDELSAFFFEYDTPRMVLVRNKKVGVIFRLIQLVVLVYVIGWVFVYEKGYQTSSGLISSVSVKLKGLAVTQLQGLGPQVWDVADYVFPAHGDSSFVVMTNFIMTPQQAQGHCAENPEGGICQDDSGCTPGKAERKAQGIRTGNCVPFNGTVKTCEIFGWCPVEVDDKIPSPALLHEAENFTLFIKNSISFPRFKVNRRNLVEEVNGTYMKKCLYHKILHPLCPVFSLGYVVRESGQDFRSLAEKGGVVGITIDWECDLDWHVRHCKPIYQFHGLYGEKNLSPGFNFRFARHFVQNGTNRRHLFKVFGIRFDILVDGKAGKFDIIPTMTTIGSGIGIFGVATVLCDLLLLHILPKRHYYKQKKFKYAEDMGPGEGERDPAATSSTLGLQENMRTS
Outline: (§1)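 Defolliculated Xenopus oocytes injected with receptor cRNA (40 nL, 1 µg/mL). Incubated 24 h at 18 °C in Barth's solution, then kept at 4 °C for up to 12 days. Two-electrode voltage clamp at Vh -90 mV in Ringer's solution (Ba2+, pH 7.5, 18 °C). Peptide applied 20 min before 2 µM ATP; current inhibition measured against ATP-alone control; n = 4.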

[3] = molecular target: T3, P2X purinoceptor 3 (Homo sapiens) (UniProt P56373); assay: Antagonist activity at human recombinant P2X3 receptor expressed in Xenopus oocytes assessed as inhibition of ATP-induced ion current at 10 uM by two electrode voltage clamping technique; assay type: functional, cell-based; conditions: Oocyte; outline: as §1
T3 sequence (whole entry): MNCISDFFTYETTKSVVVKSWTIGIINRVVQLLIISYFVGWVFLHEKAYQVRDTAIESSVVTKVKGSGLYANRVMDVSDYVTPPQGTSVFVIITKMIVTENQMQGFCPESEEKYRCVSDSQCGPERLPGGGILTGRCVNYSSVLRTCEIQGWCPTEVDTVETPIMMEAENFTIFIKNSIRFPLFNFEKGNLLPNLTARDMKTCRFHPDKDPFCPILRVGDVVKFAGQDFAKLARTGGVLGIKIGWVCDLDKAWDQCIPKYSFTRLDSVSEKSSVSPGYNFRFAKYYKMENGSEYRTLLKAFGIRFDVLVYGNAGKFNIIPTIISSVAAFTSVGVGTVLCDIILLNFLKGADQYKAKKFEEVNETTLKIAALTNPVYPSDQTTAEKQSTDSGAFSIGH

[4] = molecular target: T3, P2X purinoceptor 3 (Homo sapiens); assay: Antagonist activity at human recombinant P2X3 receptor expressed in Xenopus oocytes assessed as inhibition of ATP-induced ion current at 100 nM by two electrode voltage clamping technique; conditions: Oocyte
P2X purinoceptor 3 [5] = molecular target: T4, P2X purinoceptor 3 (Homo sapiens, UniProt P56373); assay: Antagonist activity at human P2X3 receptor expressed in Xenopus oocytes assessed as inhibition of ATP-induced ion current by two electrode voltage clamping technique; assay type: functional, cell-based, Oocyte; outline: as §1
T4 sequence (P56373 whole entry): T3 sequence (whole entry)

[6] = molecular target: T2, P2X purinoceptor 1 (Mus musculus); assay: Antagonist activity at mouse recombinant P2X1 receptor expressed in Xenopus oocytes assessed as inhibition of ATP-induced ion current at 100 nM by two electrode voltage clamping technique; conditions: Oocyte
P2X purinoceptor 3 [7] = molecular target: T4, P2X purinoceptor 3; assay: Antagonist activity at human recombinant P2X3 receptor expressed in Xenopus oocytes assessed as inhibition of ATP-induced ion current in presence of 20 nM LVVYPWA peptide by two electrode voltage clamping technique; assay type: functional, cell-based, Oocyte

Compound | Activity [1] | inhibition [2] [%] | inhibition [4] [%] | other results
C[C@@H](O)[C@H](NC(=O)[C@H](Cc1c[nH]c2ccccc12)NC(=O)[C@@H]1CCCN1)C(=O)O (H-Pro-Trp-Thr-OH) | – | – | – | inhibition [3]: 32.7%
N[C@@H](Cc1ccc(O)cc1)C(=O)N1CCC[C@H]1C(=O)N[C@@H](Cc1c[nH]c2ccccc12)C(=O)O (H-Tyr-Pro-Trp-OH) | – | – | – | inhibition [3]: 15.6%
CC(C)[C@H](N)C(=O)N[C@@H](Cc1ccc(O)cc1)C(=O)N1CCC[C@H]1C(=O)N[C@@H](Cc1c[nH]c2ccccc12)C(=O)O (H-VYPW-OH) | – | – | – | Activity [3]: inactive
CC(C)[C@H](N)C(=O)N[C@@H](Cc1ccc(O)cc1)C(=O)N1CCC[C@H]1C(=O)O (H-Val-Tyr-Pro-OH) | – | – | – | inhibition [3]: 16.2%
C[C@@H](O)[C@H](NC(=O)[C@H](Cc1c[nH]c2ccccc12)NC(=O)[C@@H]1CCCN1C(=O)[C@@H](N)Cc1ccc(O)cc1)C(=O)O (H-YPWT-OH) | – | – | – | inhibition [3]: 13.3%
CC(C)[C@@H]1NC(=O)[C@H](C)NC(=O)[C@H]([C@@H](C)O)NC(=O)[C@H](Cc2c[nH]c3ccccc23)NC(=O)[C@@H]2CCCN2C(=O)[C@H](Cc2ccc(O)cc2)NC(=O)[C@H](C(C)C)NC1=O (HELM PEPTIDE1{A.V.V.Y.P.W.T}$PEPTIDE1,PEPTIDE1,1:R1-7:R2$$$V2.0) | inactive | 6.4 | 11.4 | –
Cc1nc(/N=N/c2cc(S(=O)(=O)O)ccc2S(=O)(=O)O)c(COP(=O)(O)O)c(C=O)c1O [ISOPPADS] | – | – | 48.3 | IC50 (P2X purinoceptor 3 [5]): 108 nM; inhibition [6]: 64.2%
H-LVAYPWT-OH | inactive | – | 53.4 | Activity [2]: inactive
H-LVVAPWT-OH | inactive | – | 52.3 | Activity [2]: inactive
H-LVVYAWT-OH | inactive | – | 12.9 | Activity [2]: inactive
H-VVYPWT-OH | – | – | – | inhibition [3]: 29.3%
H-VYPWT-OH | – | – | – | Activity [3]: inactive

Further lines, with some results ahead:

Activity [1] | inhibition [2] [%] | inhibition [4] [%] | Compound | other results
inactive | 15.5 | – | CC(C)C[C@@H](NC(=O)[C@H](NC(=O)[C@H](NC(=O)[C@@H](Cc1ccc(O)cc1)NC(=O)[C@H]1CCCN1C(=O)[C@@H](Cc1c[nH]c2ccccc12)NC(=O)[C@H](N)[C@@H](C)O)C(C)C)C(C)C)C(=O)O | –
– | 11.5 | 36.3 | CC(C)C[C@@H]1NC(=O)[C@H]([C@@H](C)O)NC(=O)[C@H](Cc2c[nH]c3ccccc23)NC(=O)[C@@H]2CCCN2C(=O)[C@H](Cc2ccc(O)cc2)NC(=O)[C@H](C(C)C)NC(=O)[C@H](C(C)C)NC1=O (HELM PEPTIDE1{L.V.V.Y.P.W.T}$PEPTIDE1,PEPTIDE1,1:R1-7:R2$$$V2.0) | IC50 (P2X purinoceptor 3 [5]): 82.4 nM; inhibition [1]: 8.8%
inactive | – | 82.5 | H-AVVYPWT-OH | IC50 (P2X purinoceptor 3 [5]): 14.3 nM; Activity [2]: inactive
– | 8.1 | 48.4 | H-LAVYPWT-OH | IC50 (P2X purinoceptor 3 [5]): 32.4 nM; inhibition [1]: 7.6%
– | 4.2 | 17 | H-LVVYPAT-OH | inhibition [1]: 16.7%
– | 7.4 | 67.2 | H-LVVYPWT-OH [SPINORPHIN] | IC50 (P2X purinoceptor 3 [7]): 0.0481 nM; IC50 (P2X purinoceptor 3 [5]): 0.0083 nM; inhibition [1]: 8.3%
